Source: ChEMBL document CHEMBL5696442, “Discovery of type II inhibitors of TGFβ-activated kinase 1 (TAK1) and mitogen-activated protein kinase kinase kinase kinase 2 (MAP4K2)” (J Med Chem, 2015)
Activity calls are given as the source filed them. The calls are words filed in the database; no cut-off is given here.

How the values were obtained:
[1] = target: Ribosomal protein S6 kinase alpha-2 (Homo sapiens) (UniProt Q15349); experiment: Inhibition of N-terminal RSK3 kinase domain 1 (unknown origin) at 1 uM by Ambit Kinomescan binding assay relative to control
Outline: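 In vitro ATP-site competition binding assay against a panel of over 420 kinases (KinomeScan), with compound tested at 10 or 1 μM.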

[2] = target: Serine/threonine-protein kinase pim-2 (Homo sapiens) (UniProt Q9P1W9); experiment: Inhibition of PIM2 (unknown origin) at 1 uM by Ambit Kinomescan binding assay relative to control; values are per cent of control
[3] = target: Cyclin-dependent kinase 16 (Homo sapiens) (UniProt Q00536); experiment: Inhibition of PCTK1 (unknown origin) at 1 uM by Ambit Kinomescan binding assay relative to control
[4] = target: Serine/threonine-protein kinase 17B (Homo sapiens) (UniProt O94768); experiment: Inhibition of DRAK2 (unknown origin) at 1 uM by Ambit Kinomescan binding assay relative to control; values are per cent of control
Sequence of Serine/threonine-protein kinase 17B (Homo sapiens) (O94768 whole entry): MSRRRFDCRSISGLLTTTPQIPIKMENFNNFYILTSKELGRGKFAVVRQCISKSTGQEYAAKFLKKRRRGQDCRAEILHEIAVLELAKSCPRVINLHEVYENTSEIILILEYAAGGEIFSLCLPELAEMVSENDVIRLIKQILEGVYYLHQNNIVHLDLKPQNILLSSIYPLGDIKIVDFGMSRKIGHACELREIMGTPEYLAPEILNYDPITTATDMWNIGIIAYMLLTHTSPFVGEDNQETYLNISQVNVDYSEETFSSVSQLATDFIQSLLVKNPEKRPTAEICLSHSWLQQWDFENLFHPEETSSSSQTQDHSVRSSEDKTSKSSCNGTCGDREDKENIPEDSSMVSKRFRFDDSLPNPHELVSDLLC

[5] = target: Calcium/calmodulin-dependent protein kinase type II subunit delta (Homo sapiens) (UniProt Q13557); experiment: Inhibition of CAMK2D (unknown origin) at 10 uM by Ambit Kinomescan binding assay
[6] = target: DNA-dependent protein kinase catalytic subunit (Homo sapiens) (UniProt P78527); experiment: Inhibition of PRKDC ATP labeling site harbouring KGGSWIQEINVAEKNWYPR in human Huh-7 cells at 10 uM by KiNativ Profiling analysis relative to control; format: cell-based
[7] = target: Serine/threonine-protein kinase 17A (Homo sapiens) (UniProt Q9UEE5); experiment: Inhibition of DRAK1 (unknown origin) at 10 uM by Ambit Kinomescan binding assay
[8] = target: Cyclin-dependent kinase 5 (Homo sapiens) (UniProt Q00535); experiment: Inhibition of CDK5 K2 labeling site harbouring DLKPQNLLINR in human Huh-7 cells at 10 uM by KiNativ Profiling analysis relative to control; format: cell-based
[9] = target: AMPK alpha1/alpha2 (Homo sapiens) (UniProt P54646+Q13131); experiment: Inhibition of AMPK alpha1/2 K2 labeling site in human Huh-7 cells at 10 uM by KiNativ Profiling analysis relative to control; format: cell-based
Sequence of AMPK alpha1/alpha2 (Homo sapiens) (P54646 whole entry, looked up): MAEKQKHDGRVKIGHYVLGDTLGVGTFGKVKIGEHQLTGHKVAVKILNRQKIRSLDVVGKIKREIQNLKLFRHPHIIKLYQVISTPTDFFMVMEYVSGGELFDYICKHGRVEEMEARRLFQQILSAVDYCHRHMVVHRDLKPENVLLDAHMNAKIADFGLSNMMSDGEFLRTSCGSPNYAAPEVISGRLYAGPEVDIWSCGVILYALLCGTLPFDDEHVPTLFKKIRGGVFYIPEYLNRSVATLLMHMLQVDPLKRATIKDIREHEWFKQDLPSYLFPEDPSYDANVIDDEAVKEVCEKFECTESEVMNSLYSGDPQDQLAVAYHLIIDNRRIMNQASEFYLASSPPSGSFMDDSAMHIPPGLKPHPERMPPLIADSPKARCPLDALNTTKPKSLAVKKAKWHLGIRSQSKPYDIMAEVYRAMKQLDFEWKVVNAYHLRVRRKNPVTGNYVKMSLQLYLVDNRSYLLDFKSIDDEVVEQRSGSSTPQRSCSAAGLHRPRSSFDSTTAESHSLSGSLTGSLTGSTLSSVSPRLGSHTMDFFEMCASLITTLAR
Sequence of AMPK alpha1/alpha2 (Homo sapiens) (Q13131 whole entry, looked up): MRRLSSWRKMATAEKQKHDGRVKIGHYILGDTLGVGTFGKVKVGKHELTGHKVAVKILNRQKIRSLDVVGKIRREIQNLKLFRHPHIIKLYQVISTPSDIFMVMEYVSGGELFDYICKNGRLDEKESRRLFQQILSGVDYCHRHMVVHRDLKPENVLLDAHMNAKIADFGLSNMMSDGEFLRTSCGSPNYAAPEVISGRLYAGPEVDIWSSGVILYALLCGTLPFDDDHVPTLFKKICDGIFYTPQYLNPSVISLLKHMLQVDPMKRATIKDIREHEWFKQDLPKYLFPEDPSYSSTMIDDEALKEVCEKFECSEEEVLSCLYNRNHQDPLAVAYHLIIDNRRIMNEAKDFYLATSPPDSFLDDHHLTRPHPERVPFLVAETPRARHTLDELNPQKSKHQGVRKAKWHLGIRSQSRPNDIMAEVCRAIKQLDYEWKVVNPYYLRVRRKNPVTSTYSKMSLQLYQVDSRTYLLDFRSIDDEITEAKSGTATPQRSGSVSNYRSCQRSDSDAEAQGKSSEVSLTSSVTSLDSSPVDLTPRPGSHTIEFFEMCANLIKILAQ

[10] = target: Epidermal growth factor receptor (Homo sapiens) (UniProt P00533); experiment: Inhibition of EGFR ACT labeling site harbouring ITDFGLAKLLGAEEK in human A-375 cells at 5 uM by KiNativ Profiling analysis relative to control; format: cell-based
Sequence of Epidermal growth factor receptor (Homo sapiens) (P00533 whole entry): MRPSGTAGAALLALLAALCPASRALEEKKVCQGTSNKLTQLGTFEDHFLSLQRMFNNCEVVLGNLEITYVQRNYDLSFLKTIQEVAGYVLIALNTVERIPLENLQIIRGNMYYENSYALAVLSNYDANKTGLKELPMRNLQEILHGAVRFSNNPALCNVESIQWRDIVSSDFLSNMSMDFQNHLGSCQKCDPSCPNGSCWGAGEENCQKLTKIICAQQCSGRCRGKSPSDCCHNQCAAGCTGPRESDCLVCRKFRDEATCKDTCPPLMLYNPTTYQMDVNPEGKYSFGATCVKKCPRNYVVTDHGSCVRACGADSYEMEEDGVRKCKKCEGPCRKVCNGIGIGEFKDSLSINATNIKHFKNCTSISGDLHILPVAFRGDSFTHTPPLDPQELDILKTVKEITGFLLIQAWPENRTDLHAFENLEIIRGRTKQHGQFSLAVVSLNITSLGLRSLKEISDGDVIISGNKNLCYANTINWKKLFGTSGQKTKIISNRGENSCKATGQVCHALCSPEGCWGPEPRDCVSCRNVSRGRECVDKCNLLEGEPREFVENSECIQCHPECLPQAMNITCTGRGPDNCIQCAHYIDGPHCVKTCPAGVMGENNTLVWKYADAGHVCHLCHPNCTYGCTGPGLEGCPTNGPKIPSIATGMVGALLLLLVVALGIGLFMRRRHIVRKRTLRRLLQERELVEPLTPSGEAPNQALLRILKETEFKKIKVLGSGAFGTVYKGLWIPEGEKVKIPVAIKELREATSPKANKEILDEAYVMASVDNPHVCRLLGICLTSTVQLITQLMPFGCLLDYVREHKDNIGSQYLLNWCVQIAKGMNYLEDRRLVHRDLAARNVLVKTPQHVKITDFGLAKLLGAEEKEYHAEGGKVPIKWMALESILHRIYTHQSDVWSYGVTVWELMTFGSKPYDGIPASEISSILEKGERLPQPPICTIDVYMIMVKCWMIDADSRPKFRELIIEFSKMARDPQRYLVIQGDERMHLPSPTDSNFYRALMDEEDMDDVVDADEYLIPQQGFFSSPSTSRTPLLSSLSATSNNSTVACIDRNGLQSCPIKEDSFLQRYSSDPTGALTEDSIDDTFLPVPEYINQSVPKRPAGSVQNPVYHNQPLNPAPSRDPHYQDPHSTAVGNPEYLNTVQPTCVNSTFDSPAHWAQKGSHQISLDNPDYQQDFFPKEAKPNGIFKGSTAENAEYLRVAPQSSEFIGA

[11] = target: MAP kinase-interacting serine/threonine-protein kinase 1 (Homo sapiens) (UniProt Q9BUB5); experiment: Inhibition of MKNK1 (unknown origin) at 10 uM by Ambit Kinomescan binding assay
Sequence of MAP kinase-interacting serine/threonine-protein kinase 1 (Homo sapiens) (Q9BUB5 whole entry, looked up): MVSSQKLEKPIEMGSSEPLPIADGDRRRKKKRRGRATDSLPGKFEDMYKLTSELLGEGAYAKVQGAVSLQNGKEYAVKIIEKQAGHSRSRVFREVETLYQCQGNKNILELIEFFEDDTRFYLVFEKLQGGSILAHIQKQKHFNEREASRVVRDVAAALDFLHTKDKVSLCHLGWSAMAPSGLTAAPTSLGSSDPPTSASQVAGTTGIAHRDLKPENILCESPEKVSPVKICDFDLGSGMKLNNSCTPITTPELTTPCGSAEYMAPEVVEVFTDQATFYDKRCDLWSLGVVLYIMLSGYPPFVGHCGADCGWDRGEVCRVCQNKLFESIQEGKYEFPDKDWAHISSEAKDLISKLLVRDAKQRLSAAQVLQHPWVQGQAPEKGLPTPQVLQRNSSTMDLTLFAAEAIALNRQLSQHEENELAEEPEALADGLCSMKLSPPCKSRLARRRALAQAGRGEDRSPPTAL

[12] = target: T1, Mitogen-activated protein kinase kinase kinase 15 (Homo sapiens) (UniProt Q6ZN16); experiment: Inhibition of MAP3K15 Lys1 labeling site harbouring IAIKEIPER in human A-375 cells at 5 uM by KiNativ Profiling analysis relative to control; format: cell-based
T1 sequence (whole entry): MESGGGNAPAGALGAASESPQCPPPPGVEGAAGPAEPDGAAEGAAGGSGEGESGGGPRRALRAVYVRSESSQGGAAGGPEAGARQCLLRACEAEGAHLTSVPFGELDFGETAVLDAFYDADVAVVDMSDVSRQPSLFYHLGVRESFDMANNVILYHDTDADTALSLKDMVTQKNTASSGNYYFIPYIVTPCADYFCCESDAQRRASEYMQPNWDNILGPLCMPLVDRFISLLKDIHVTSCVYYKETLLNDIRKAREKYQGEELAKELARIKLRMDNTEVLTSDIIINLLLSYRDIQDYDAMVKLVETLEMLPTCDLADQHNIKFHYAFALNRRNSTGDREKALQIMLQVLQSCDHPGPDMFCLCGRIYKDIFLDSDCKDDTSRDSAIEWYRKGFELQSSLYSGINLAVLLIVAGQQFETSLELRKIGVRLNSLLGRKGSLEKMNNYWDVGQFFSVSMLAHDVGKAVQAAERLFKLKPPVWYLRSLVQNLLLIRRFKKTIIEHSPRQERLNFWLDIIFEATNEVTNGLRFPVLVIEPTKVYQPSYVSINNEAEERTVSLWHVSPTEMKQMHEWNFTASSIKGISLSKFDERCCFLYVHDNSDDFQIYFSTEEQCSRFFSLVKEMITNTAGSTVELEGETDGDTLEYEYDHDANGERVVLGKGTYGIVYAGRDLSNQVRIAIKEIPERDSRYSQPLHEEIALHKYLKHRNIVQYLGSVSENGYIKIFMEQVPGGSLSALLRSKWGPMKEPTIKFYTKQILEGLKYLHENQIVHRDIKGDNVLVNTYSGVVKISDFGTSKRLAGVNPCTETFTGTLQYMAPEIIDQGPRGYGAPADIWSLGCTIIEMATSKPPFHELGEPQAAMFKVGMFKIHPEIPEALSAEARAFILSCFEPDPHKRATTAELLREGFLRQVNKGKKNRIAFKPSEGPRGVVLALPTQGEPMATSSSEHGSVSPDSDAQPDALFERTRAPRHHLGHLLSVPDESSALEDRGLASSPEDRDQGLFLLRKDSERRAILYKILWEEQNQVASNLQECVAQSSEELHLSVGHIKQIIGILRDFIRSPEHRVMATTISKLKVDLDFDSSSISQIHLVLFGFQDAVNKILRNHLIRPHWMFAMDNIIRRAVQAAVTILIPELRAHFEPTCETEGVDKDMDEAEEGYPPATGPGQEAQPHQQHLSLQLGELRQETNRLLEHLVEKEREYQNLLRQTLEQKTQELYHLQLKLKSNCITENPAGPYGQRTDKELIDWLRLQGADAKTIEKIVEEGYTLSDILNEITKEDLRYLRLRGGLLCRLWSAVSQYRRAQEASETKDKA

[13] = target: Activated CDC42 kinase 1 (Homo sapiens) (UniProt Q07912); experiment: Inhibition of ACK Lys1 labeling site in human A-375 cells at 5 uM by KiNativ Profiling analysis relative to control; format: cell-based
Sequence of Activated CDC42 kinase 1 (Homo sapiens) (Q07912 whole entry, looked up): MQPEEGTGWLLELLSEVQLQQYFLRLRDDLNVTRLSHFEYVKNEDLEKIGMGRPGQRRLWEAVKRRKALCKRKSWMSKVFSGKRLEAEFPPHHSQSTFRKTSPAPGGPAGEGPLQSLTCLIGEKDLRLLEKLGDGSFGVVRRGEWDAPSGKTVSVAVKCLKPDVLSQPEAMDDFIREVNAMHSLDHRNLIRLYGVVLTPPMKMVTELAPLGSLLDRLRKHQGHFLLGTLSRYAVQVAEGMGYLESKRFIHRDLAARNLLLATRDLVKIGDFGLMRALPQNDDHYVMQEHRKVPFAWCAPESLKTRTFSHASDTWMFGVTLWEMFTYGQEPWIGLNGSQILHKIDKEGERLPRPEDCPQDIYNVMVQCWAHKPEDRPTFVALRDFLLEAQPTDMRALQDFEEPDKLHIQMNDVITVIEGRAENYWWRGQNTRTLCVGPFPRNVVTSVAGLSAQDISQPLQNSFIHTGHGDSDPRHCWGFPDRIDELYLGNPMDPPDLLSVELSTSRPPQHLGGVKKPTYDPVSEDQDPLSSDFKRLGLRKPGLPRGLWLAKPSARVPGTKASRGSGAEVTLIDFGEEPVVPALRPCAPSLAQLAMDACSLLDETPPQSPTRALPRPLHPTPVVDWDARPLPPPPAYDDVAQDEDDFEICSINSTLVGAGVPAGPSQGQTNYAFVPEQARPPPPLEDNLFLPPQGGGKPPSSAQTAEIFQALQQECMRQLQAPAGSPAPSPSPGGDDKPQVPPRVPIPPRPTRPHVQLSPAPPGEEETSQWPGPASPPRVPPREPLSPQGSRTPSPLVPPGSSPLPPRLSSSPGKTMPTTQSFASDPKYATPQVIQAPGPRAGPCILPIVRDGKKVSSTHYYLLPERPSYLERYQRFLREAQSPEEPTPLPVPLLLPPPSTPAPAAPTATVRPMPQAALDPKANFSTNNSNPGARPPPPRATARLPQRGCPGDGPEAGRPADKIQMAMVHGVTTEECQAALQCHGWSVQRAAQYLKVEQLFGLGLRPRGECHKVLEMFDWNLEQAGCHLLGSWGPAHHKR

[14] = target: MAP/microtubule affinity-regulating kinase 3 (Homo sapiens) (UniProt P27448); experiment: Inhibition of MARK3 Lys2 labeling site in human Huh-7 cell lysate at 1 uM by KiNativ Profiling analysis relative to control; format: subcellular
Sequence of MAP/microtubule affinity-regulating kinase 3 (Homo sapiens) (P27448 whole entry, looked up): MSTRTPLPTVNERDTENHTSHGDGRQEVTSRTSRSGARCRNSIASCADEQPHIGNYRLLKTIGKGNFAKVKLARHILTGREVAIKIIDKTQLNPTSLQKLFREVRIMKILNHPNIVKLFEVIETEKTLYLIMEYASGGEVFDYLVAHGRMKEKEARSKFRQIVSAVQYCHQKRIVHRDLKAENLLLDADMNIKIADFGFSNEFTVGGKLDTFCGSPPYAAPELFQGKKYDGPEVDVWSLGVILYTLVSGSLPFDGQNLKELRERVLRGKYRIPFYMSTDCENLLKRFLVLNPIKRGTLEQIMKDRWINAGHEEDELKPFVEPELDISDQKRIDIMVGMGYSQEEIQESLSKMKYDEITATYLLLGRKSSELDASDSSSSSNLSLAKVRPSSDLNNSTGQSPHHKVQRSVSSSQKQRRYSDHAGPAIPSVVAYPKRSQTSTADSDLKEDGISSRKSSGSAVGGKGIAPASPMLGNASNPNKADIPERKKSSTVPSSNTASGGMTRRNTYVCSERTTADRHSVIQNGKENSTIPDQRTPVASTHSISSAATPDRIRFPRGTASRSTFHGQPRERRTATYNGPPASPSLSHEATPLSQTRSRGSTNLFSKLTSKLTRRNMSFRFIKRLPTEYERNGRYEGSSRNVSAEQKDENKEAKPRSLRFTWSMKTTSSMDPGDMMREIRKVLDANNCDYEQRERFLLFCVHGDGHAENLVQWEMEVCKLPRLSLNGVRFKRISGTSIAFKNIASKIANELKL

In the case of `CCN1CCN(Cc2ccc(NC(=O)c3ccc(C)c(/C=C/c4cnc5[nH]ccc5c4OC)c3)cc2C(F)(F)F)CC1`, the inhibition [1] is reported as 68%, the residual activity [2] is reported as 100% and the inhibition [3] is reported as 100%. It also gave a residual activity [4] of 16%.

In the case of `CCN1CCN(Cc2ccc(NC(=O)c3ccc(C)c(Oc4ccnc5[nH]ccc45)c3)cc2C(F)(F)F)CC1`, the inhibition [5] is reported as “inactive”, the inhibition [6] is reported as 1.9% and the inhibition [7] is reported as “inactive”. The inhibition [8] was -6.3%, the inhibition [9] was 6.2% and the inhibition [10] was 5.4%. For the same compound, the inhibition [11] was “inactive”, the inhibition [12] was -0.6% and the inhibition [13] was 6.1%.

In the case of `CNc1cc(Oc2cc(C(=O)Nc3cc(N4CCN(C)CC4)cc(C(F)(F)F)c3)ccc2C)ncn1`, the inhibition [14] is reported as -4.1%.
